# Measurements taken from ChEMBL document CHEMBL2177092, “Phosphoramidate ProTides of the anticancer agent FUDR successfully deliver the preformed bioactive monophosphate in cells and confer advantage over the parent nucleoside” (J Med Chem, 2011).
# Experiments:
# L1210 [1] = assay: Ratio of IC50 for Mycoplasma hyorhinis-infected mouse L1210 cells to IC50 for mouse L1210/0 cells after 48 hrs by cell counting; assay type: functional
# Summary of the method: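 Murine L1210/0 cells were compared with L1210/TK cells, selected for resistance to 5-bromo-2'-dUrd, and with L1210.Hyor cells, chronically infected with Mycoplasma hyorhinis. Cells were grown in DMEM with 10% FBS, 10 mM Hepes and 1 mM pyruvate at 37 °C and 5% CO2, then seeded at 60 000 cells/well with compound. They were Coulter-counted after 48 h. […] Mean of 2–4 experiments.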
# CCRF-CEM [2] = assay: Cytostatic activity against ENT1 transporter-deficient human CEM cells after 72 hrs by cell counting; assay type: functional, cell-based
# Summary of the method: (§1)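 Suspension leukemia cells in DMEM with 10% FBS, 10 mM Hepes and 1 mM sodium pyruvate at 37 °C under 5% CO2. Seeded at 60 000 cells/well with graded compound levels. Grown 48 h (L1210) or 72 h (CEM), then counted by Coulter counter. […] Mean ± SD of two to four independent experiments.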
# CCRF-CEM [3] = assay: Cytostatic activity against human CEM cells expressing human ENT1 transporter after 72 hrs by cell counting; assay type: functional, cell-based; summary of the method: as §1
# CCRF-CEM [4] = assay: Cytostatic activity against human CEM cells expressing human ENT1 transporter after 72 hrs by cell counting in presence of dipyridamole; assay type: functional, cell-based
# Summary of the method: (§2)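 CEM/hEnt-1 cells with 10 μM dipyridamole or 10 μM NBMPR added alongside graded compound levels, in DMEM with 10% FBS, 10 mM Hepes and 1 mM sodium pyruvate at 37 °C under 5% CO2. Seeded at 60 000 cells/well, counted by Coulter counter after 3 days.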
# CCRF-CEM [5] = assay: Cytostatic activity against thymidine-kinase deficient human CEM cells after 72 hrs by cell counting; assay type: functional, cell-based
# Summary of the method: (§3)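 Suspension leukemia cells in DMEM with 10% FBS, 10 mM Hepes and 1 mM sodium pyruvate at 37 °C under 5% CO2. Seeded at 60 000 cells/well with graded compound levels. Grown 48 h (L1210) or 72 h (CEM), then counted by Coulter counter. Mean ± SD of two to four independent experiments.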
# HeLa [6] = assay: Cytostatic activity against thymidine-kinase deficient human HeLa cells […]; assay type: functional, cell-based
# L1210 [7] = assay: Cytostatic activity against thymidine-kinase deficient mouse L1210 cells after 48 hrs by cell counting; assay type: functional, cell-based; conditions: L1210, 48 h; summary of the method: as §3
# HeLa [8] = assay: Cytostatic activity against human HeLa cells […] by cell counting; assay type: functional, cell-based
# CCRF-CEM [9] = assay: Ratio of IC50 for human CEM cells expressing human ENT1 transporter in presence of NBMPR to IC50 for human CEM cells expressing human ENT1 transporter; assay type: functional
# Summary of the method: (§4)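 Human T-lymphocyte CEM cells with (CEM/hEnt-1) or lacking (CEM/hEnt-0) the hENT1 transporter were seeded at 60 000 cells/well with graded compound concentrations. Transporter-inhibition runs added dipyridamole (10 μM) or NBMPR (10 μM) to CEM/hEnt-1 cells. […] Ratios are formed against untreated CEM/hEnt-1 IC50. Mean of 2–4 experiments.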
# CCRF-CEM [10] = assay: Cytostatic activity against human CEM/0 cells after 72 hrs by cell counting; assay type: functional, cell-based; summary of the method: as §1
# L1210 [11] = assay: Cytostatic activity against Mycoplasma hyorhinis-infected mouse L1210 cells after 48 hrs by cell counting; assay type: functional, cell-based; conditions: L1210, 48 h; summary of the method: as §3
# CCRF-CEM [12] = assay: Ratio of IC50 for ENT1 transporter-deficient human CEM cells to IC50 for human CEM cells expressing human ENT1 transporter after 72 hrs by cell counting; assay type: functional; summary of the method: as §4
# CCRF-CEM [13] = assay: Ratio of IC50 for human CEM cells expressing human ENT1 transporter in presence of dipyridamole to IC50 for human CEM cells expressing human ENT1 transporter; assay type: functional; summary of the method: as §4
# CCRF-CEM [14] = assay: Cytostatic activity against human CEM cells expressing human ENT1 transporter after 72 hrs by cell counting in presence of NBMPR; assay type: functional, cell-based; summary of the method: as §2
# [15] = Cytostatic activity against mouse L1210/0 cells after 48 hrs by cell counting; assay type: functional, cell-based; conditions: L1210/0, 48 h; summary of the method: as §3
SMILES,Ratio IC50 (L1210 [1]),IC50 (CCRF-CEM [2]) [nM],IC50 (CCRF-CEM [3]) [nM],IC50 (CCRF-CEM [4]) [nM],IC50 (CCRF-CEM [5]) [µM],IC50 (HeLa [6]) [µM],IC50 (L1210 [7]) [nM],IC50 (HeLa [8]) [nM],Ratio IC50 (CCRF-CEM [9]),IC50 (CCRF-CEM [10]) [nM],IC50 (L1210 [11]) [nM],Ratio IC50 (CCRF-CEM [12]),Ratio IC50 (CCRF-CEM [13]),IC50 (CCRF-CEM [14]) [nM],IC50 [15] [nM]
CC(C)(NP(=O)(OC[C@H]1O[C@@H](n2cc(F)c(=O)[nH]c2=O)C[C@@H]1O)Oc1cccc2ccccc12)C(=O)OCc1ccccc1 (mixture of isomers),2.4,400,50,160,2.4,3.1,130,78,2,160,45,7,2,280,19
CCCOC(=O)[C@H](C)NP(=O)(OC[C@H]1O[C@@H](n2cc(F)c(=O)[nH]c2=O)C[C@@H]1O)Oc1cccc2ccccc12 (mixture of isomers),1.2,,,,1.1,2.5,160,110,,140,36,,,,30
CCOC(=O)C(C)(C)NP(=O)(OC[C@H]1O[C@@H](n2cc(F)c(=O)[nH]c2=O)C[C@@H]1O)Oc1cccc2ccccc12 (mixture of isomers),3,1400,210,520,6.9,3.2,820,200,2,360,170,7,2,620,56
CCOC(=O)[C@H](C)NP(=O)(OC[C@H]1O[C@@H](n2cc(F)c(=O)[nH]c2=O)C[C@@H]1O)Oc1ccccc1 (mixture of isomers),5,,,,14,9.8,940,480,,920,540,,,,110
CC(C)OC(=O)[C@H](C)NP(=O)(OC[C@H]1O[C@@H](n2cc(F)c(=O)[nH]c2=O)C[C@@H]1O)Oc1ccccc1 (mixture of isomers),14,,,,30,25,1100,710,,1000,700,,,,50
CCOC(=O)[C@@H](NP(=O)(OC[C@H]1O[C@@H](n2cc(F)c(=O)[nH]c2=O)C[C@@H]1O)Oc1ccccc1)C(C)C (mixture of isomers),22,,,,> 250,27,42000,1200,,1000,4400,,,,200
CC(C)C[C@H](NP(=O)(OC[C@H]1O[C@@H](n2cc(F)c(=O)[nH]c2=O)C[C@@H]1O)Oc1ccccc1)C(=O)OCc1ccccc1 (mixture of isomers),3.2,,,,16,5.6,2000,67,,240,170,,,,54
CC[C@H](C)[C@H](NP(=O)(OC[C@H]1O[C@@H](n2cc(F)c(=O)[nH]c2=O)C[C@@H]1O)Oc1ccccc1)C(=O)OCc1ccccc1 (mixture of isomers),2.2,,,,30,25,1100,710,,1000,2200,,,,980
O=C(OCc1ccccc1)[C@H](Cc1ccccc1)NP(=O)(OC[C@H]1O[C@@H](n2cc(F)c(=O)[nH]c2=O)C[C@@H]1O)Oc1ccccc1 (mixture of isomers),35,,,,11,12,39000,14,,250,560,,,,16
